Test results as given in ChEMBL document CHEMBL1154874, “6-Substituted 2-(N-trifluoroacetylamino)imidazopyridines induce cell cycle arrest and apoptosis in SK-LU-1 human cancer cell line” (Eur J Med Chem, 2010).
The source made the active and inactive calls. The rule behind the calls is not given here.

Legend:
HCT-15 [1] = assay: Cytotoxicity against human HCT15 cells assessed as cell growth inhibition at 50 uM after 48 hrs by SRB assay; assay type: functional; conditions: for inhibition of growth at 50 µM: HCT-15, 48 h, read-out: GI
Method in brief: (§1)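 Cells in RPMI-1640/10% FBS/2 mM L-glutamine at 37 °C, 5% CO₂, seeded at 5000 cells/well and treated 24 h later for 48 h. Growth read by SRB (TCA fixation, 0.4% SRB, Tris solubilization, OD 515 nm).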

MCF7 [2] = assay: Cytotoxicity against human MCF7 cells assessed as cell growth inhibition at 50 uM after 48 hrs by SRB assay; assay type: functional; conditions: MCF7, 48 h, read-out: GI; method in brief: as §1
PC-3 [3] = assay: Cytotoxicity against human PC3 cells assessed as cell growth inhibition at 50 uM after 48 hrs by SRB assay; assay type: functional; conditions: PC-3, 48 h, read-out: GI; method in brief: as §1
U-251 [4] = assay: Cytotoxicity against human U251 cells assessed as cell growth inhibition at 50 uM after 48 hrs by SRB assay; assay type: functional; conditions: U-251, 48 h, read-out: GI; method in brief: as §1
SK-LU-1 [5] = assay: Cytotoxicity against human SK-LU-1 cells assessed as cell growth inhibition at 50 uM after 48 hrs by SRB assay; assay type: functional; conditions: SK-LU-1, 48 h, read-out: GI; method in brief: as §1
K562 [6] = assay: Cytotoxicity against human K562 cells assessed as cell growth inhibition at 50 uM after 48 hrs by SRB assay; assay type: functional; conditions: K562, 48 h, read-out: GI; method in brief: as §1
SK-LU-1 [7] = assay: Cell cycle arrest in human SK-LU-1 cells assessed as accumulation at S phase at 2 times IC50 concentration after 24 hrs using propidium iodide staining by flow cytometry relative to control; assay type: functional
Method in brief: (§2)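 Log-phase cells seeded in RPMI-1640 + 10% FBS at 1×10⁶ per 10 cm dish, attached 24 h at 37 °C, then exposed to compound (DMSO solvent control) for 24 h. Harvested with PBS-EDTA, washed, fixed in ice-cold 70% ethanol at −20 °C for 24–48 h, stained with propidium iodide and analysed by FACScan flow cytometry. Three independent experiments, mean ± SD; P < 0.05 versus DMSO.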

MCF7 [8] = assay: Cell cycle arrest in human MCF7 cells assessed as accumulation at S phase at 2 times IC50 concentration after 24 hrs using propidium iodide staining by flow cytometry relative to control; assay type: functional; method in brief: as §2
SK-LU-1 [9] = assay: Cell cycle arrest in human SK-LU-1 cells assessed as accumulation at G0/G1 phase at 2 times IC50 concentration after 24 hrs using propidium iodide staining by flow cytometry relative to control; assay type: functional; method in brief: as §2
MCF7 [10] = assay: Cell cycle arrest in human MCF7 cells assessed as accumulation at G0/G1 phase at 2 times IC50 concentration after 24 hrs using propidium iodide staining by flow cytometry relative to control; assay type: functional; method in brief: as §2
SK-LU-1 [11] = assay: Induction of apoptosis in human SK-LU-1 cells assessed as appearance of phosphatidylserine residues at 2 times IC50 concentration after 48 hrs by flow cytometry; assay type: functional
Method in brief: (§3)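 SK-LU-1 cells treated 48 h with compounds at 2×IC50 or with DMSO as control. Labelled with FITC-annexin V and propidium iodide in binding buffer and analysed on a FACScan flow cytometer. Annexin V-only cells were scored as early apoptotic and annexin V/PI double-stained cells as late apoptotic. Values are means of three independent experiments.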

SK-LU-1 [12] = assay: Cell cycle arrest in human SK-LU-1 cells assessed as accumulation at G2/M phase at 2 times IC50 concentration after 24 hrs using propidium iodide staining by flow cytometry relative to control; assay type: functional; method in brief: as §2
MCF7 [13] = assay: Cell cycle arrest in human MCF7 cells assessed as accumulation at G2/M phase at 2 times IC50 concentration after 24 hrs using propidium iodide staining by flow cytometry relative to control; assay type: functional; method in brief: as §2
SK-LU-1 [14] = assay: Cytotoxicity against human SK-LU-1 cells after 48 hrs by SRB assay; assay type: functional, cell-based; conditions: SK-LU-1, 48 h
Method in brief: (§4)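 Compounds dissolved in DMSO. Cells grown in RPMI-1640 with 10% FBS and 2 mM L-glutamine at 37 °C under 5% CO₂. Seeded from 70% confluent flasks at 5000 cells/well, treated 24 h after seeding for 48 h. Fixed in situ with cold 50% TCA for 1 h at 4 °C, stained with 0.4% SRB, dye solubilized in 10 mM unbuffered Tris base, OD read at 515 nm.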

PC-3 [15] = assay: Cytotoxicity against human PC3 cells after 48 hrs by SRB assay; assay type: functional, cell-based; conditions: PC-3, 48 h; method in brief: as §4
U-251 [16] = assay: Cytotoxicity against human U251 cells after 48 hrs by SRB assay; assay type: functional, cell-based; conditions: U-251, 48 h; method in brief: as §4
HCT-15 [17] = assay: Cytotoxicity against human HCT15 cells after 48 hrs by SRB assay; assay type: functional, cell-based; conditions: HCT-15, 48 h; method in brief: as §4
MCF7 [18] = assay: Cytotoxicity against human MCF7 cells after 48 hrs by SRB assay; assay type: functional, cell-based; conditions: MCF7, 48 h; method in brief: as §4
K562 [19] = assay: Cytotoxicity against human K562 cells after 48 hrs by SRB assay; assay type: functional, cell-based; conditions: K562, 48 h; method in brief: as §4
SK-LU-1 [20] = assay: Induction of apoptosis in human SK-LU-1 cells assessed as late apoptotic cells at 2 times IC50 concentration after 48 hrs using annexin V-propidium iodide staining by flow cytometry; assay type: functional, cell-based; method in brief: as §3
SK-LU-1 [21] = assay: Induction of apoptosis in human SK-LU-1 cells assessed as early apoptotic cells at 2 times IC50 concentration after 48 hrs using annexin V-propidium iodide staining by flow cytometry; assay type: functional, cell-based; method in brief: as §3

Row | SMILES | inhibition of growth at 50 µM (MCF7 [2]) | inhibition of growth at 50 µM (PC-3 [3]) | inhibition of growth at 50 µM (U-251 [4]) | inhibition of growth at 50 µM (SK-LU-1 [5]) | inhibition of growth at 50 µM (K562 [6]) | inhibition of growth at 50 µM (HCT-15 [1]) | Activity (SK-LU-1 [7]) | Activity (MCF7 [8]) | Activity (SK-LU-1 [9]) | Activity (MCF7 [10]) | Activity (SK-LU-1 [11]) | Activity (SK-LU-1 [12]) | Activity (MCF7 [13]) | IC50 (SK-LU-1 [14]) | IC50 (PC-3 [15]) | IC50 (U-251 [16]) | IC50 (HCT-15 [17]) | IC50 (MCF7 [18]) | IC50 (K562 [19]) | other results
1 | Cn1ccnc1C(=O)c1ccc2nc(NC(=O)C(F)(F)F)cn2c1 | 30.8% | 6.1% | 11.9% | 29.2% | 45.3% |  |  |  |  |  |  |  |  |  |  |  |  |  |  | growth inhibition (GI) (HCT-15 [1]): inactive
2 | Cc1ccc(C(=O)c2ccc3nc(NC(=O)C(F)(F)F)cn3c2)cc1F | 57.3% | 30.7% | 37.9% | 81.5% | 52.2% | 65.5% | 16.2% | 14.5% | 22.6% | 63.5% | 39.5% | 60.6% | 18.1% |  |  |  |  |  |  | 
3 | O=C(c1ccc2nc(NC(=O)C(F)(F)F)cn2c1)c1ncc[nH]1 | 60.7% | 58.1% | 80.2% | 97.5% | 88.3% | 47.8% |  |  |  |  |  |  |  | 25.1 µM | 52.3 µM | 37.7 µM | 56.8 µM | 42.4 µM | 51.5 µM | 
4 | Cn1cc(C(=O)c2ccc3nc(NC(=O)C(F)(F)F)cn3c2)c2ccccc21 | 80.4% | 63.7% | 92.7% | 69.2% | 95.5% | 78% | 14.7% | 6.3% | 32.9% | 70.6% | 24.1% | 47.5% | 20.2% | 24.8 µM |  | 27.8 µM | 65.1 µM | 44.3 µM | 54.6 µM | Activity (SK-LU-1 [20]): Active; Activity (SK-LU-1 [21]): Active
5 | Cc1ccc(F)c(C(=O)c2ccc3nc(NC(=O)C(F)(F)F)cn3c2)c1 | 66.3% | 59.2% | 61.5% | 71.7% | 92.6% | 91.2% | 21.2% | 7.1% | 10.4% | 74% | 20% |  | 13.4% | 11.2 µM | 36.3 µM | 51.9 µM | 10.5 µM | 10.7 µM | 10.9 µM | Activity (SK-LU-1 [20]): Active; Activity (SK-LU-1 [21]): Active
6 | O=C(c1ccc(C(F)(F)F)c(F)c1)c1ccc2nc(NC(=O)C(F)(F)F)cn2c1 | 56.5% | 32.6% | 38.4% | 48.3% | 50.1% | 59.2% |  |  |  |  |  |  |  | 57.1 µM |  | 84.2 µM | 57.1 µM | 50.8 µM | 83.2 µM | 
7 | O=C(Nc1cn2cc(I)ccc2n1)C(F)(F)F | 36.7% | 50.9% | 20.8% | 25.6% | 33.1% | 56.3% |  |  |  |  |  |  |  |  |  |  |  |  |  | 
8 | O=C(c1ccc2nc(NC(=O)C(F)(F)F)cn2c1)c1ccc(C(F)(F)F)cc1F | 97.2% | 92.6% | 80.1% | 100% | 90.2% | 100% |  |  |  |  |  |  |  | 35.1 µM | 28 µM | 52.3 µM | 25 µM | 24.9 µM | 56.6 µM | 
9 | Cn1cnc2c(NCc3ccccc3)nc(NCCO)nc21 [OLOMOUCINE] | 37.6% | 22.7% | 32% | 36.9% | 19.8% | 28.9% | 19.7% | 15% | 44.2% | 60.6% |  | 31.8% | 23.2% | 68.1 µM | 81 µM | 81.5 µM | 62.5 µM | 55.9 µM | 89.3 µM | 
10 | O=C(c1ccc2nc(NC(=O)C(F)(F)F)cn2c1)c1cc(C(F)(F)F)ccc1F | 65.1% | 61.5% | 59.3% | 70.5% | 88% | 91.7% |  |  |  |  |  |  |  |  |  |  |  |  |  | 
